≈ marks a conversion by molar mass, not a printed value.
Columns and labels:
Assay type in all cases: functional
Staphylococcus hominis [1] = assay: Antimicrobial activity against methicillin-resistant coagulase-negative Staphylococcus hominis assessed as intermediate resistant isolates after 24 hrs by broth microdilution method
Staphylococcus simulans [2] = assay: Bactericidal activity against methicillin-resistant coagulase-negative Staphylococcus simulans after 24 hrs by plate counting method
Method in brief: (§1)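 Clinical staphylococcal isolates from patient body fluids, blood, genital secretions, pus or sputum; species by conventional methods or Vitek. Twofold dilutions in Mueller-Hinton broth, inoculum 5 × 10^5 CFU/ml, 37°C aerobic 24 h (CLSI M7-A6 microdilution). About 100 μl from each well without visible growth spread on MHA; 37°C 24 h. MBC = lowest concentration giving no growth on agar.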

[3] = system: Staphylococcus epidermidis; assay: Bactericidal activity against methicillin-susceptible coagulase-negative Staphylococcus epidermidis after 24 hrs by plate counting method; method in brief: as §1
Staphylococcus simulans [4] = assay: Bactericidal activity against methicillin-susceptible coagulase-negative Staphylococcus simulans after 24 hrs by plate counting method; method in brief: as §1
[5] = system: Staphylococcus haemolyticus; assay: Bactericidal activity against methicillin-susceptible coagulase-negative Staphylococcus haemolyticus after 24 hrs by plate counting method; method in brief: as §1
Staphylococcus simulans [6] = assay: Antimicrobial activity against methicillin-resistant coagulase-negative Staphylococcus simulans after 24 hrs by broth microdilution method
Method in brief: (§2)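 Clinical isolates came from blood, body fluids, genital secretions, pus or sputum, identified conventionally or by Vitek. MICs were run by CLSI M7-A6 broth microdilution in Mueller-Hinton broth with 5 × 10^5 CFU/ml inoculum. Agents were twofold serially diluted, starting from 10% DMSO. Drug-free and uninoculated controls were included. Plates were incubated aerobically at 37°C for 24 h; MIC is the lowest concentration giving no visible growth.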

Mammaliicoccus sciuri [7] = assay: Antimicrobial activity against methicillin-susceptible coagulase-negative Staphylococcus sciuri assessed as resistant isolates after 24 hrs by broth microdilution method
Mammaliicoccus sciuri [8] = assay: Bactericidal activity against methicillin-susceptible coagulase-negative Staphylococcus sciuri after 24 hrs by plate counting method; method in brief: as §1
Mammaliicoccus sciuri [9] = assay: Antimicrobial activity against methicillin-resistant coagulase-negative Staphylococcus sciuri assessed as intermediate resistant isolates after 24 hrs by broth microdilution method
Mammaliicoccus sciuri [10] = assay: Antimicrobial activity against methicillin-susceptible coagulase-negative Staphylococcus sciuri after 24 hrs by broth microdilution method; method in brief: as §2
Staphylococcus hominis [11] = assay: Bactericidal activity against methicillin-susceptible coagulase-negative Staphylococcus hominis after 24 hrs by plate counting method; method in brief: as §1
Mammaliicoccus sciuri [12] = assay: Antimicrobial activity against methicillin-resistant coagulase-negative Staphylococcus sciuri after 24 hrs by broth microdilution method; method in brief: as §2
Staphylococcus hominis [13] = assay: Antimicrobial activity against methicillin-resistant coagulase-negative Staphylococcus hominis assessed as resistant isolates after 24 hrs by broth microdilution method
[14] = system: Staphylococcus haemolyticus; assay: Antimicrobial activity against methicillin-resistant coagulase-negative Staphylococcus haemolyticus assessed as intermediate resistant isolates after 24 hrs by broth microdilution method
Staphylococcus aureus [15] = assay: Antimicrobial activity against methicillin-resistant Staphylococcus aureus assessed as resistant isolates after 24 hrs by broth microdilution method
Staphylococcus hominis [16] = assay: Antimicrobial activity against methicillin-susceptible coagulase-negative Staphylococcus hominis after 24 hrs by broth microdilution method; method in brief: as §2
[17] = system: Staphylococcus epidermidis; assay: Antimicrobial activity against methicillin-resistant coagulase-negative Staphylococcus epidermidis assessed as intermediate resistant isolates after 24 hrs by broth microdilution method
Staphylococcus aureus [18] = assay: Antimicrobial activity against methicillin-susceptible Staphylococcus aureus assessed as intermediate resistant isolates after 24 hrs by broth microdilution method
Staphylococcus simulans [19] = assay: Antimicrobial activity against methicillin-resistant coagulase-negative Staphylococcus simulans assessed as resistant isolates after 24 hrs by broth microdilution method
Staphylococcus hominis [20] = assay: Antimicrobial activity against methicillin-resistant coagulase-negative Staphylococcus hominis assessed as susceptible isolates after 24 hrs by broth microdilution method
Mammaliicoccus sciuri [21] = assay: Antimicrobial activity against methicillin-resistant coagulase-negative Staphylococcus sciuri assessed as susceptible isolates after 24 hrs by broth microdilution method
[22] = system: Staphylococcus haemolyticus; assay: Antimicrobial activity against methicillin-susceptible coagulase-negative Staphylococcus haemolyticus assessed as susceptible isolates after 24 hrs by broth microdilution method
[23] = system: Staphylococcus epidermidis; assay: Antimicrobial activity against methicillin-resistant coagulase-negative Staphylococcus epidermidis assessed as susceptible isolates after 24 hrs by broth microdilution method
Staphylococcus simulans [24] = assay: Antimicrobial activity against methicillin-susceptible coagulase-negative Staphylococcus simulans assessed as resistant isolates after 24 hrs by broth microdilution method
Staphylococcus aureus [25] = assay: Antimicrobial activity against methicillin-resistant Staphylococcus aureus assessed as intermediate resistant isolates after 24 hrs by broth microdilution method
Staphylococcus simulans [26] = assay: Antimicrobial activity against methicillin-susceptible coagulase-negative Staphylococcus simulans after 24 hrs by broth microdilution method; method in brief: as §2
Staphylococcus aureus [27] = assay: Antimicrobial activity against methicillin-resistant Staphylococcus aureus assessed as susceptible isolates after 24 hrs by broth microdilution method
Staphylococcus aureus [28] = assay: Bactericidal activity against methicillin-resistant Staphylococcus aureus after 24 hrs by plate counting method
[29] = system: Staphylococcus haemolyticus; assay: Antimicrobial activity against methicillin-resistant coagulase-negative Staphylococcus haemolyticus assessed as resistant isolates after 24 hrs by broth microdilution method
Staphylococcus aureus [30] = assay: Antimicrobial activity against methicillin-susceptible Staphylococcus aureus after 24 hrs by broth microdilution method; method in brief: as §2
Staphylococcus hominis [31] = assay: Antimicrobial activity against methicillin-resistant coagulase-negative Staphylococcus hominis after 24 hrs by broth microdilution method; method in brief: as §2
Staphylococcus hominis [32] = assay: Bactericidal activity against methicillin-resistant coagulase-negative Staphylococcus hominis after 24 hrs by plate counting method
[33] = system: Staphylococcus haemolyticus; assay: Antimicrobial activity against methicillin-susceptible coagulase-negative Staphylococcus haemolyticus assessed as resistant isolates after 24 hrs by broth microdilution method
Staphylococcus hominis [34] = assay: Antimicrobial activity against methicillin-susceptible coagulase-negative Staphylococcus hominis assessed as susceptible isolates after 24 hrs by broth microdilution method
Staphylococcus aureus [35] = assay: Bactericidal activity against methicillin-susceptible Staphylococcus aureus after 24 hrs by plate counting method; method in brief: as §1
Staphylococcus aureus [36] = assay: Antimicrobial activity against methicillin-susceptible Staphylococcus aureus assessed as susceptible isolates after 24 hrs by broth microdilution method
Staphylococcus hominis [37] = assay: Antimicrobial activity against methicillin-susceptible coagulase-negative Staphylococcus hominis assessed as resistant isolates after 24 hrs by broth microdilution method
[38] = system: Staphylococcus haemolyticus; assay: Antimicrobial activity against methicillin-resistant coagulase-negative Staphylococcus haemolyticus after 24 hrs by broth microdilution method; method in brief: as §2
[39] = system: Staphylococcus haemolyticus; assay: Antimicrobial activity against methicillin-susceptible coagulase-negative Staphylococcus haemolyticus after 24 hrs by broth microdilution method; method in brief: as §2

Structure (SMILES): CN[C@H](CC(C)C)C(=O)N[C@H]1C(=O)N[C@@H](CC(N)=O)C(=O)N[C@H]2C(=O)N[C@H]3C(=O)N[C@H](C(=O)N[C@H](C(=O)O)c4cc(O)cc(O)c4-c4cc3ccc4O)[C@H](O)c3ccc(c(Cl)c3)Oc3cc2cc(c3O[C@@H]2O[C@H](CO)[C@@H](O)[C@H](O)[C@H]2O[C@H]2C[C@](C)(N)[C@H](O)[C@H](C)O2)Oc2ccc(cc2Cl)[C@H]1O [VANCOMYCIN]
- Activity (Staphylococcus hominis [1]): 0%
- MBC50 (Staphylococcus simulans [2]): 2 µg/mL (≈ 1.38 µM)
- MBC90 (Staphylococcus simulans [2]): 4 µg/mL (≈ 2.76 µM)
- MBC (Staphylococcus simulans [2]; Staphylococcus simulans, 24 h): 0.5 µg/mL (≈ 0.345 µM)
- MBC50 [3]: 1 µg/mL (≈ 0.69 µM)
- MBC90 [3]: 4 µg/mL (≈ 2.76 µM)
- MBC ([3]; Staphylococcus epidermidis, 24 h): 0.125 µg/mL (≈ 0.0863 µM)
- MBC50 (Staphylococcus simulans [4]): 1 µg/mL (≈ 0.69 µM)
- MBC90 (Staphylococcus simulans [4]): 4 µg/mL (≈ 2.76 µM)
- MBC (Staphylococcus simulans [4]; Staphylococcus simulans, 24 h): 0.125 µg/mL (≈ 0.0863 µM)
- MBC50 [5]: 1 µg/mL (≈ 0.69 µM)
- MBC90 [5]: 4 µg/mL (≈ 2.76 µM)
- MBC ([5]; Staphylococcus haemolyticus, 24 h): 0.125 µg/mL (≈ 0.0863 µM)
- MIC (Staphylococcus simulans [6]): 0.125 µg/mL (≈ 0.0863 µM)
- MIC50 (Staphylococcus simulans [6]): 0.125 µg/mL (≈ 0.0863 µM)
- MIC90 (Staphylococcus simulans [6]): 2 µg/mL (≈ 1.38 µM)
- Activity (Mammaliicoccus sciuri [7]): 0%
- MBC50 (Mammaliicoccus sciuri [8]): 1 µg/mL (≈ 0.69 µM)
- MBC90 (Mammaliicoccus sciuri [8]): 4 µg/mL (≈ 2.76 µM)
- MBC (Mammaliicoccus sciuri [8]; Mammaliicoccus sciuri, 24 h): 0.125 µg/mL (≈ 0.0863 µM)
- Activity (Mammaliicoccus sciuri [9]): 0%
- MIC50 (Mammaliicoccus sciuri [10]): 0.25 µg/mL (≈ 0.173 µM)
- MIC90 (Mammaliicoccus sciuri [10]): 1 µg/mL (≈ 0.69 µM)
- MBC50 (Staphylococcus hominis [11]): 1 µg/mL (≈ 0.69 µM)
- MBC90 (Staphylococcus hominis [11]): 4 µg/mL (≈ 2.76 µM)
- MBC (Staphylococcus hominis [11]; Staphylococcus hominis, 24 h): 0.125 µg/mL (≈ 0.0863 µM)
- MIC (Mammaliicoccus sciuri [12]): 0.125 µg/mL (≈ 0.0863 µM)
- MIC50 (Mammaliicoccus sciuri [12]): 0.125 µg/mL (≈ 0.0863 µM)
- MIC90 (Mammaliicoccus sciuri [12]): 2 µg/mL (≈ 1.38 µM)
- Activity (Staphylococcus hominis [13]): 0%
- Activity [14]: 0%
- Activity (Staphylococcus aureus [15]): 0%
- MIC50 (Staphylococcus hominis [16]): 0.25 µg/mL (≈ 0.173 µM)
- MIC90 (Staphylococcus hominis [16]): 1 µg/mL (≈ 0.69 µM)
- Activity [17]: 0%
- Activity (Staphylococcus aureus [18]): 0%
- Activity (Staphylococcus simulans [19]): 0%
- Activity (Staphylococcus hominis [20]): 100%
- Activity (Mammaliicoccus sciuri [21]): 0%
- Activity [22]: 100%
- Activity [23]: 100%
- Activity (Staphylococcus simulans [24]): 12%
- Activity (Staphylococcus aureus [25]): 0%
- MIC50 (Staphylococcus simulans [26]): 0.25 µg/mL (≈ 0.173 µM)
- MIC90 (Staphylococcus simulans [26]): 1 µg/mL (≈ 0.69 µM)
- Activity (Staphylococcus aureus [27]): 100%
- MBC50 (Staphylococcus aureus [28]): 1 µg/mL (≈ 0.69 µM)
- MBC90 (Staphylococcus aureus [28]): 2 µg/mL (≈ 1.38 µM)
- MBC (Staphylococcus aureus [28]; Staphylococcus aureus, 24 h): 0.5 µg/mL (≈ 0.345 µM)
- Activity [29]: 0%
- MIC50 (Staphylococcus aureus [30]): 0.25 µg/mL (≈ 0.173 µM)
- MIC90 (Staphylococcus aureus [30]): 0.5 µg/mL (≈ 0.345 µM)
- MIC (Staphylococcus hominis [31]): 0.125 µg/mL (≈ 0.0863 µM)
- MIC50 (Staphylococcus hominis [31]): 0.125 µg/mL (≈ 0.0863 µM)
- MIC90 (Staphylococcus hominis [31]): 2 µg/mL (≈ 1.38 µM)
- MBC50 (Staphylococcus hominis [32]): 2 µg/mL (≈ 1.38 µM)
- MBC90 (Staphylococcus hominis [32]): 4 µg/mL (≈ 2.76 µM)
- MBC (Staphylococcus hominis [32]; Staphylococcus hominis, 24 h): 0.5 µg/mL (≈ 0.345 µM)
- Activity [33]: 0%
- Activity (Staphylococcus hominis [34]): 100%
- MBC50 (Staphylococcus aureus [35]): 1 µg/mL (≈ 0.69 µM)
- MBC90 (Staphylococcus aureus [35]): 2 µg/mL (≈ 1.38 µM)
- MBC (Staphylococcus aureus [35]; Staphylococcus aureus, 24 h): 0.25 µg/mL (≈ 0.173 µM)
- Activity (Staphylococcus aureus [36]): 100%
- Activity (Staphylococcus hominis [37]): 0%
- MIC [38]: 0.125 µg/mL (≈ 0.0863 µM)
- MIC50 [38]: 0.125 µg/mL (≈ 0.0863 µM)
- MIC90 [38]: 2 µg/mL (≈ 1.38 µM)
- MIC50 [39]: 0.25 µg/mL (≈ 0.173 µM)
- MIC90 [39]: 1 µg/mL (≈ 0.69 µM)
